Experimental data published in PMC7672428 (Nucleic Acids Research, 2020).
One block for each compound: values may come before it.

What was measured:
[1] = biological target: Ku70/80 (Homo sapiens, UniProt P12956+P13010); assay: Electrophoretic mobility shift assay; type: binding
Summary of the method: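 Purified Ku pre-incubated with varying concentrations of test compound, then added to 5′-[32P]-labeled 30-bp duplex DNA made by annealing a labeled strand to its complement. Incubated 30 min at 25°C, resolved on a 6% non-denaturing polyacrylamide gel, then phosphorimaged and quantified. Triplicate titrations, IC50 from fitted binding curves.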

[2] = biological target: DNA-PK (Homo sapiens, UniProt P12956+P13010); assay: DNA-PK phosphoryl-transferase kinase assay with p53 peptide substrate; type: biochemical
Sequence of DNA-PK (P12956 whole entry): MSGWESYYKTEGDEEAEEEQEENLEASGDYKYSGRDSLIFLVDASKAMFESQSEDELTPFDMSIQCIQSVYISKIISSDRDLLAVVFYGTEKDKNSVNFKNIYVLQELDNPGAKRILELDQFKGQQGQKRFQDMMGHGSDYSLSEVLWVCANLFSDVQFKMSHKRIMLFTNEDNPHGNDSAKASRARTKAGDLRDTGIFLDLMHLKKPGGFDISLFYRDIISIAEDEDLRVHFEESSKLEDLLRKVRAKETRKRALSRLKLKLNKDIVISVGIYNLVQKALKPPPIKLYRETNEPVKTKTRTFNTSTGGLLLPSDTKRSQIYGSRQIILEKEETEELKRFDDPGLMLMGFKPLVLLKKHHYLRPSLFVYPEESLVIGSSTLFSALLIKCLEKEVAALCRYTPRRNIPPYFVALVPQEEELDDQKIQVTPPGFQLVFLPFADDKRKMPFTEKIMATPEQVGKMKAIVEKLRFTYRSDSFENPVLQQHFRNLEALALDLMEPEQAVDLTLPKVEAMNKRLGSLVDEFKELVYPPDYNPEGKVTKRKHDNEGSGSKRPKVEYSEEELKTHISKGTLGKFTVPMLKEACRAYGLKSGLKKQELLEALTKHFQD
Sequence of DNA-PK (P13010 whole entry): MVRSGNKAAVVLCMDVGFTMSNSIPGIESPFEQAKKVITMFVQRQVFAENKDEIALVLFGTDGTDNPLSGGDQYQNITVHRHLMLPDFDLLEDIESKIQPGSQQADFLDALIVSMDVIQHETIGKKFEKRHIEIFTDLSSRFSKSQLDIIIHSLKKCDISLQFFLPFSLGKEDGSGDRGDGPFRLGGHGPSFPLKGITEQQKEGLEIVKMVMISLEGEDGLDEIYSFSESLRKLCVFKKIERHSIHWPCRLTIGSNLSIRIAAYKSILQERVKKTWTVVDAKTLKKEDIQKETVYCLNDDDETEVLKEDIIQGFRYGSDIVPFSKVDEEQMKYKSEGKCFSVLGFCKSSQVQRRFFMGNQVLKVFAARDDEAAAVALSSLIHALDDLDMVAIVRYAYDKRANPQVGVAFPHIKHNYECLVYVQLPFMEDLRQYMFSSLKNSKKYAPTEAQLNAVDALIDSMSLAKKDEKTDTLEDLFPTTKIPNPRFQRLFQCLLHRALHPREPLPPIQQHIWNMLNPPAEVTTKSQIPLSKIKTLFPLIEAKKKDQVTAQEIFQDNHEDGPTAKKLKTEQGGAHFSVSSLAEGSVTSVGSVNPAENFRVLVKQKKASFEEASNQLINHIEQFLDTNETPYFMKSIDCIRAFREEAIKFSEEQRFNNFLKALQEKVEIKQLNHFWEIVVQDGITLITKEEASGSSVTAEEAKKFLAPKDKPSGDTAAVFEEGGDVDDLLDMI
Summary of the method: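 DNA-PKcs purified from HeLa or HEK 293 cells and combined with Ku; test compound pre-incubated with the enzyme 15 min. Reaction started with ATP, unlabeled 30-bp duplex DNA and synthetic p53-based peptide. [32P] transfer run at 37°C for 15 min, stopped with 30% acetic acid, spotted on P81 filters and washed. Read by phosphorimaging. Triplicate titrations, IC50 from fitted binding curves.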

[3] = test system: Ku80-wt mouse embryo fibroblasts (MEF); assay: CCK-8 cell viability, wild type MEF; type: cell-based; settings: 20 μM
Summary of the method: (§1)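 Ku80-wt and Ku80-null MEFs in RPMI with 10% FBS, 5 × 10^3 per well, grown 24 h before treatment. Exposed 48 h in Opti-MEM to vehicle or 20 μM test compound, concurrently with indicated bleomycin concentrations (or compound alone), 1% DMSO constant. CCK-8 about 2 h, A450 read; percent viability relative to vehicle controls. Mean and SEM of triplicates.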

[4] = test system: Ku80-null mouse embryo fibroblasts (MEF); assay: CCK-8 cell viability, Ku80-null MEF; type: cell-based
Summary of the method: as §1

[5] = Solubility and stability; type: physicochemical
[6] = biological target: Ku protein (Homo sapiens, UniProt P12956+P13010); assay: Thermal-shift assay; type: binding
Sequence of Ku protein (P12956 whole entry): as the sequence (P12956 whole entry) above
Sequence of Ku protein (P13010 whole entry): as the sequence (P13010 whole entry) above
Summary of the method: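 Purified Ku70/80 (baculovirus-infected Sf9 cells) mixed with DMSO vehicle or a fixed test-compound concentration, then split into aliquots. Aliquots heated 3 min at a range of temperatures, cooled to 4 °C and spun at 12,000 × g for 20 min. Soluble Ku70 detected by SDS-PAGE western blot with chemiluminescence. Band intensities normalised to the 40 °C point, fit to a 4-parameter sigmoid, giving T1/2.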

[7] = biological target: MELK kinase (Homo sapiens, UniProt Q14680); assay: Kinase screen; type: biochemical; settings: 2.5 μM
Sequence of MELK kinase (Q14680 whole entry): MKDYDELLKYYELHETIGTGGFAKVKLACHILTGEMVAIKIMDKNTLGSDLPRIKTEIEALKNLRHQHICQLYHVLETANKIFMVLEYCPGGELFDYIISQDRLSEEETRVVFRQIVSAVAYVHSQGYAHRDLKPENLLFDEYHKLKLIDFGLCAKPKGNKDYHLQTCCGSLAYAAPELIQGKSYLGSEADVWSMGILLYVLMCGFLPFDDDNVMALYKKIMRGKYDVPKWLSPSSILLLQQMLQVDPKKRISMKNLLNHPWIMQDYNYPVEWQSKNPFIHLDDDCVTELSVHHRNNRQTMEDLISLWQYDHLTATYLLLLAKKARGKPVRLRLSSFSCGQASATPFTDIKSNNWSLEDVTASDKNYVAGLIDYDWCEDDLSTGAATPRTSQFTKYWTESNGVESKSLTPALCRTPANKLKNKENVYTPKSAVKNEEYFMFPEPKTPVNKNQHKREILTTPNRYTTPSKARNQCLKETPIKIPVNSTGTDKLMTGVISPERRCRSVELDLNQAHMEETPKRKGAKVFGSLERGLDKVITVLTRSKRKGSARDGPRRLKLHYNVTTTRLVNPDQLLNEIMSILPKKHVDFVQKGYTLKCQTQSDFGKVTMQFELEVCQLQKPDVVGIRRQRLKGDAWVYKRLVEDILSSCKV
Summary of the method: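 Panel of 24 kinases, each with its own substrate, run in triplicate with or without 2.5 μM test compound using ADP-Glo. After ATP depletion, generated ADP was read by coupled luciferase luminescence. Percent activity remaining, or inhibition, calculated relative to DMSO vehicle controls.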

[8] = test system: DNA-PKcs p-S2056 in H460 cells; assay: Immunofluorescence of DNA-PKcs p-S2056 after Bleomycin; type: cell-based; settings: 20 μM, concurrent or 1-2 h pre-incubation, 10 μM Bleomycin 1 h
Summary of the method: (§2)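 H460 cells on coverslips overnight, then 10 μM bleomycin for 1 h at 37 °C with 20 μM test compound, given concurrently or after 1 or 2 h preincubation; controls in 1% DMSO. Fixed in 4% PFA, permeabilised in 0.1% Triton, blocked. Stained with anti-p-DNA-PKcs S2056 and anti-γH2AX S139 (1:200, overnight 4 °C), plus DAPI. Fiji scored p-S2056 intensity and γH2AX foci over 200 cells; median, unpaired t-test.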

[9] = test system: γ-H2AX in H460 cells; assay: Immunofluorescence of γ-H2AX after Bleomycin; type: cell-based; settings: 20 μM, 10 μM Bleomycin 1 h
Summary of the method: as §2

[10] = test system: H460 cells; assay: CRISPR/Cas9 HDR-mediated gene insertion at EMX1; type: cell-based; settings: 20 μM
Summary of the method: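 Donor carrying GFP and a puromycin-resistance gene, flanked by 800 bp homology arms to an EMX1 CRISPR cut site, co-transfected into H460 cells with EMX1 gRNA and Cas9 plasmids, with vehicle or 20 μM test compound. Junctional PCR on genomic DNA scored precise homologous integration among puromycin-resistant clones.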

[11] = test system: H460 cells; assay: CCK-8 cell viability with etoposide; type: cell-based; settings: 20 μM, 48 h
Summary of the method: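 H460 cells in RPMI with 10% FBS, plated at 5 × 10^3 per well and grown 24 h. Treated 48 h in Opti-MEM with 20 μM test compound or vehicle plus indicated etoposide concentrations, DMSO held at 1%. CCK-8 added for about 2 h, then A450 read; percent viability taken relative to vehicle-treated controls. Mean and SEM of triplicates.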

Sequence of Ku70/80 (P12956 whole entry): as the sequence (P12956 whole entry) above
Sequence of Ku70/80 (P13010 whole entry): as the sequence (P13010 whole entry) above

Compound: O=c1cc(N2CCOCC2)oc2c(-c3cccc4c3sc3ccccc34)cccc12 [NU7441, reference compound]
impact on Ku–DNA binding activity [1]: no impact

Compound: COc1cccc(NC(=O)c2cc(-c3ccc(/C=C4\C(=O)N(c5cccc(C(=O)O)c5)N=C4C)o3)ccc2Cl)c1 [compound 68]
fold increase in Ku–DNA binding inhibitory activity ([1]; on incorporation of 3-methoxyphenyl amide into X80): 4 fold | IC50 [2]: 3.12 ± 0.7 µM | sensitivity to Bleomycin induced by compound, wild type cells ([3]; concurrent 48 h with Bleomycin): increased sensitivity | reduction in survival, single agent ([3]; preliminary single agent experiments): < 10% | sensitivity to Bleomycin induced by compound, Ku80-null cells ([4]; 20 μM, concurrent 48 h with Bleomycin): no significant increase in sensitivity | solubility compared to 5102 and 5135 [5]: significant increase in solubility

Compound: COc1cccc(NC(=O)c2cc(-c3ccc(CC4C(=O)N(c5cccc(C(=O)O)c5)N=C4C)o3)ccc2Cl)c1 (stereo not drawn) [compound 149]
IC50 [1]: 3.72 ± 1.5 µM | IC50 [2]: 0.5 ± 0.03 µM

Compound: Bleomycin [reference compound]
increased sensitivity of Ku80-null cells compared to wt MEFs ([4]; 48 h, CCK-8): ~6 fold

More lines, main results first:

IC50 [1]: 1.99 ± 0.9 µM | IC50 [2]: 0.24 ± 0.015 µM | shift in Tm of Ku ([6]; vs vehicle Tm of 50°C): 6 °C | Tm of Ku ([6]; with compound): 56 °C | inhibition of MELK kinase [7]: moderate inhibition
Compound: COc1cccc(NC(=O)c2cc(-c3ccc(CC4C(=O)N(c5cccc(-c6nnn[nH]6)c5)N=C4C)o3)ccc2Cl)c1 (stereo not drawn) [compound 245]
DNA-PKcs Ser 2056 phosphorylation in cells [8]: reduced Ser 2056 phosphorylation | γ-H2AX (DDR) [9]: inhibition of the DDR | Insertion efficiency (%) [10]: 80%

IC50 [1]: 2.66 ± 0.3 µM | IC50 [2]: 0.11 ± 0.02 µM
Compound: COc1cccc(NC(=O)c2cc(-c3ccc(CC4C(=O)N(c5cccc(C(=O)O)c5)N=C4C(F)(F)F)o3)ccc2Cl)c1 (stereo not drawn) [compound 322]
sensitization to etoposide [11]: Sensitization to etoposide
